{"data": "Measurements pooled from the literature", "PDGFRA V561D": "Platelet-derived growth factor receptor alpha (PDGFRA, Homo sapiens, UniProt P16234, V561D)", "PDGFRA D842V": "Platelet-derived growth factor receptor alpha (PDGFRA, Homo sapiens, UniProt P16234, D842V)", "PDGFRA": "Platelet-derived growth factor receptor alpha (PDGFRA, Homo sapiens, UniProt P16234)", "note": "Protocols differ between the studies behind these lines."}
{"SMILES": "CC/C(=N\\NC(=O)NCc1cccc(O)c1)c1ccc(O)c(C)c1O", "target": "PDGFRA V561D", "observed": "enzyme activity", "action": "inhibitor", "tested at": "0.1 µM", "endpoint": "inhibition", "result": "0.9%"}
{"SMILES": "COc1cc2ncnc(Nc3ccc(Oc4ccccc4)c(C)c3C)c2cc1OC", "target": "PDGFRA D842V", "observed": "enzyme activity", "action": "inhibitor", "tested at": "1 µM", "endpoint": "inhibition", "result": "3%"}
{"SMILES": "Cc1cc(NC(=O)c2cccc3cc(-c4cccc5[nH]nc(N)c45)ccc23)ccc1F", "target": "PDGFRA", "observed": "enzyme activity", "action": "inhibitor", "tested at": "0.1 µM", "endpoint": "activity vs control", "result": "92%"}
{"SMILES": "N#CCCc1ccc2c(c1)-c1[nH]c3ccc([N+](=O)[O-])cc3c1CC(=O)N2", "target": "PDGFRA", "observed": "cell-free assay", "tested at": "0.5 µM", "endpoint": "remaining signal", "result": "87.4%"}
{"SMILES": "CNC(=O)c1cc2c(Oc3ccc(NC(=O)C4(C(=O)Nc5ccc(F)cc5)CC4)cc3)ccnc2cc1OC", "target": "PDGFRA V561D", "observed": "enzyme activity", "action": "inhibitor", "technique": "radiometric", "tested at": "1 µM", "endpoint": "inhibition", "result": "101%"}
{"SMILES": "C[C@@H]1CN(c2cc(-c3nn(C)c4ccc(OC5(C)CC5)cc34)ncn2)C[C@H](C)O1", "target": "PDGFRA", "observed": "cell-free assay", "technique": "competition with immobilised ligand", "tested at": "1 µM", "endpoint": "remaining binding", "result": "83%"}
{"SMILES": "CC(C)(C)c1nc(-c2cccc(NS(=O)(=O)c3c(F)cccc3F)c2F)c(-c2ccnc(N)n2)s1", "target": "PDGFRA", "observed": "enzyme activity", "action": "inhibitor", "technique": "radiometric", "tested at": "1 µM", "endpoint": "remaining activity", "result": "103%"}
{"SMILES": "COc1cc2ncnc(Nc3ccc(Oc4ccccc4)cc3C)c2cc1OC", "target": "PDGFRA", "observed": "enzyme activity", "action": "inhibitor", "tested at": "1 µM", "endpoint": "inhibition", "result": "9%"}
{"SMILES": "Oc1ccc(-c2nc(-c3ccncc3)c(-c3ccc(F)cc3)[nH]2)cc1", "target": "PDGFRA", "observed": "cell-free assay", "tested at": "0.5 µM", "endpoint": "remaining signal", "result": "98.8%"}
{"SMILES": "FC(F)(F)Oc1cccc(-c2cnc3ccc(-c4ccncc4)nn23)c1", "target": "PDGFRA", "observed": "enzyme activity", "action": "inhibitor", "technique": "radiometric", "tested at": "1 µM", "endpoint": "activity vs control", "result": "70%"}
{"SMILES": "CC(C)(O)[C@H]1CC[C@H](Nc2ccc3ncc(-c4cccc(C(F)(F)F)c4)n3n2)CC1", "target": "PDGFRA", "observed": "enzyme activity", "action": "inhibitor", "tested at": "1 µM", "endpoint": "remaining activity", "result": "44.5%"}
{"SMILES": "COc1ccc2c(c1)O[C@H](c1ccc(OC)c(OC)c1)C[C@@H]2NC(=O)C1(c2ccc3c(c2)OC(F)(F)O3)CC1", "target": "PDGFRA", "observed": "cell-free assay", "technique": "competition with immobilised ligand", "tested at": "1 µM", "endpoint": "remaining binding", "result": "87%"}
{"SMILES": "CNC(=O)c1cc(Oc2ccc(NC(=O)Nc3ccc(Cl)c(C(F)(F)F)c3)cc2)ccn1", "target": "PDGFRA D842V", "observed": "enzyme activity", "action": "inhibitor", "tested at": "10 µM", "endpoint": "inhibition", "result": "99%"}
{"SMILES": "CCCOc1ccc(OC)c(F)c1C(=O)c1ccc(C(=O)N[C@@H]2CNC[C@H]2NC(=O)c2ccc3[nH]ncc3c2)cc1", "target": "PDGFRA V561D", "observed": "enzyme activity", "action": "inhibitor", "tested at": "10 µM", "endpoint": "remaining activity", "result": "6%"}
{"SMILES": "N#CC1(c2ccccn2)CCN(Cc2cc(C(=O)N3CCCC3)c(=O)n3ccccc23)CC1", "target": "PDGFRA", "observed": "cell-free assay", "technique": "competition with immobilised ligand", "tested at": "1 µM", "endpoint": "remaining binding", "result": "97%"}
{"SMILES": "COc1cc(-c2cc(-c3ccc(N4CCNCC4)cc3)cnc2N)cc(OC)c1OC", "target": "PDGFRA V561D", "observed": "enzyme activity", "action": "inhibitor", "tested at": "0.1 µM", "endpoint": "inhibition", "result": "45%"}
{"SMILES": "CCC(=N\\O)/C(C)=C/c1ccc(F)cc1", "target": "PDGFRA", "observed": "cell-free assay", "technique": "competition with immobilised ligand", "tested at": "1 µM", "endpoint": "remaining binding", "result": "78%"}
{"SMILES": "Cc1sc(C(=O)NC2COC2)cc1-n1cc(NC(=O)Nc2c(F)cccc2Cl)cn1", "target": "PDGFRA", "observed": "enzyme activity", "action": "inhibitor", "tested at": "10 µM", "endpoint": "remaining activity", "result": "114%"}
{"SMILES": "CNC(=O)Nc1ccc2c(c1)[C@@]1(CC2)OC(=O)N(CC(=O)N(Cc2ccc(F)cc2)[C@@H](C)C(F)(F)F)C1=O", "target": "PDGFRA", "observed": "cell-free assay", "technique": "competition with immobilised ligand", "tested at": "1 µM", "endpoint": "remaining binding", "result": "83%"}
{"SMILES": "CS(=O)(=O)CCNCc1ccc(-c2ccc3ncnc(Nc4ccc(OCc5cccc(F)c5)c(Cl)c4)c3c2)o1", "target": "PDGFRA", "observed": "cell-free assay", "tested at": "0.5 µM", "endpoint": "remaining signal", "result": "108%"}
{"SMILES": "O=C(N1CCS(=O)(=O)CC1)N1C[C@H](c2ccc(OC(F)(F)F)cc2)C[C@H](c2nc(C3CC3)no2)C1", "target": "PDGFRA", "observed": "cell-free assay", "technique": "competition with immobilised ligand", "tested at": "1 µM", "endpoint": "remaining binding", "result": "100%"}
{"SMILES": "Cc1ccc(NC(=O)c2ccc(CN3CCN(C)CC3)cc2)cc1Nc1nccc(-c2cccnc2)n1", "target": "PDGFRA", "observed": "enzyme activity", "action": "inhibitor", "tested at": "0.5 µM", "endpoint": "activity vs control", "result": "5.9%"}
{"SMILES": "Nc1ncnc2occ(-c3ccc(NC(=O)Nc4cc(C(F)(F)F)ccc4F)cc3)c12", "target": "PDGFRA", "observed": "enzyme activity", "action": "inhibitor", "tested at": "20 µM", "endpoint": "remaining activity", "result": "0.05%"}
{"SMILES": "Cc1cnc(NC2CCOCC2)nc1-n1cnc(C(=O)NC(CN)c2cc(F)cc(Cl)c2)c1 (centres unmarked)", "target": "PDGFRA", "observed": "enzyme activity", "action": "inhibitor", "technique": "radiometric", "tested at": "1 µM", "endpoint": "remaining activity", "result": "94%"}
{"SMILES": "Cc1ccc(C(=O)NCc2ccsc2)cc1C#Cc1cn(C(C)C)c2ncnc(N)c12", "target": "PDGFRA V561D", "observed": "enzyme activity", "action": "inhibitor", "tested at": "1 µM", "endpoint": "activity vs control", "result": "1%"}
{"SMILES": "Cc1nc(Cc2cccc(C(F)(F)F)c2)sc1-c1ccc(C(N)=O)nc1", "target": "PDGFRA", "observed": "cell-free assay", "technique": "competition with immobilised ligand", "tested at": "1 µM", "endpoint": "remaining binding", "result": "88%"}
{"SMILES": "Cc1ccc(C(=O)Nc2ccc(CN3CCN(C)CC3)c(C(F)(F)F)c2)cc1C#Cc1cnc2cccnn12", "target": "PDGFRA", "observed": "enzyme activity", "action": "inhibitor", "tested at": "23.5 nM", "endpoint": "remaining activity", "result": "5.3%"}
{"SMILES": "Cc1nccc(COC(=O)N2C[C@@H]3[C@@H](CNC(=O)c4ccc5[nH]nnc5c4)[C@@H]3C2)n1", "target": "PDGFRA", "observed": "cell-free assay", "technique": "competition with immobilised ligand", "tested at": "1 µM", "endpoint": "remaining binding", "result": "80%"}
{"SMILES": "Cc1ccc(NC(=O)c2ccc(C)c(C(F)(F)F)c2)cc1C#Cc1nn(C2CCC(O)CC2)c2ncnc(N)c12 (centres unmarked)", "target": "PDGFRA V561D", "observed": "enzyme activity", "action": "inhibitor", "tested at": "10 µM", "endpoint": "remaining activity", "result": "0%"}
